TRPC6 inh = mouse TRPC6 channel inhibition | AID 2553 | actives 1.1% (n = 310,000) | HEK293-TRPC6, membrane potential dye, ACh-evoked depolarization; hits give low values | B-score at 10 µM | Q61143;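 active means B-score under library mean minus 3 SD, initial fluorescence not abnormally high, positive integrated signal ratio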;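 further: B-score derived from integrated fluorescence ratio over the kinetic read; more negative B-score means stronger inhibition of depolarization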
TRPC4 inh = TRPC4 (mouse) channel inhibition; Q9QUQ5; HEK293 TRPC4beta/mu-opioid, DAMGO-evoked Fluo4 calcium flux; hits give low values; B-score at 10 µM; actives 0.39% (n = 300,000);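 active means B-score over 3 SD under the library average, no early fluorescence shift, positive overall ratio signal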
Target sequence (Q9QUQ5 whole entry, looked up): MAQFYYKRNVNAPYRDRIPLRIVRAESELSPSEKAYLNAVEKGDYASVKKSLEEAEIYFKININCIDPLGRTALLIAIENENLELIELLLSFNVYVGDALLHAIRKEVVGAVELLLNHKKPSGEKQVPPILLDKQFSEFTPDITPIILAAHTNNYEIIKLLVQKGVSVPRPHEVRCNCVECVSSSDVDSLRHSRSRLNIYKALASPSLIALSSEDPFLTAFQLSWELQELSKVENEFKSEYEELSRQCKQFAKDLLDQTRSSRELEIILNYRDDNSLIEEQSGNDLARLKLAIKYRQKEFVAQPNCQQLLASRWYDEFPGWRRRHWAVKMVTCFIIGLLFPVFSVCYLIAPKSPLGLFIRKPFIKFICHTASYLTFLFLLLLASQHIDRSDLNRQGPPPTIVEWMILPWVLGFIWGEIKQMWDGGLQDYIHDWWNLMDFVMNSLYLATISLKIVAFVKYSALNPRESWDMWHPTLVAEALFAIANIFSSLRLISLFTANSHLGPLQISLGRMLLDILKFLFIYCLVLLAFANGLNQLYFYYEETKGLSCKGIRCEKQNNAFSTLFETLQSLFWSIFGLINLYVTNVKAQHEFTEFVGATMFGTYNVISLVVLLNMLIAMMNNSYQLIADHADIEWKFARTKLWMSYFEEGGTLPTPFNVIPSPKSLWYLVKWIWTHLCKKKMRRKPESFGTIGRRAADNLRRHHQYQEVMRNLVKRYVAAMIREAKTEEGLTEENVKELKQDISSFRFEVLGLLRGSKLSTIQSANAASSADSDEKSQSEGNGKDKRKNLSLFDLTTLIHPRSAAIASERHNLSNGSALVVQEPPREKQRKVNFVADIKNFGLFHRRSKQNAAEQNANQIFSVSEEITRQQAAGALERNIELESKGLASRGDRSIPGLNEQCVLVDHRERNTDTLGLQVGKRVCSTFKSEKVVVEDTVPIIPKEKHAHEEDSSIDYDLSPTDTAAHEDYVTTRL
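Assay system: HEK293 cells with stable TRPC4beta plus mu-opioid receptor expression; Probe or stimulus: DAMGO in two steps, submaximal then maximal; Dosing: single-point compound dosing; Measured by: Fluo4 calcium-dye fluorescence, kinetic read; Read-out basis: B score from integrated Fluo4 fluorescence ratio.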
TRPC4 PAM = allosteric potentiators of mouse TRPC4 channel; Q9QUQ5; HEK293 TRPC4beta/mu-opioid, DAMGO EC20, Fluo-4 Ca2+ flux; hits give high values; B-score at 10 µM; actives 0.42% (n = 310,000); AID 2227;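 active means B-score of calcium response area above 5 SD of library B-scores, with initial fluorescence ratio within 5 SD of library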
TRPC4 agonist = TRPC4 (mouse) channel activation; actives 0.49% (n = 310,000); Q9QUQ5; B-score at 10 µM; HEK293 TRPC4beta/mu-opioid, Fluo4 calcium fluorescence; hits give high values;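 active means B-score above 5 SD of library B-scores, and initial fluorescence ratio not above library mean plus 5 SD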;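 further: positive B-score marks a calcium rise read as TRPC4 activation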
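Material: HEK293 stable line with TRPC4beta plus mu-opioid receptor; technique: Fluo4 calcium-sensitive dye fluorescence, kinetic, 1 Hz baseline; timing: Fluo4 dye loading 45 min at room temperature, 110 s recording; controls: assay buffer as low control, maximal DAMGO as high control; read-out: integrated baseline-normalised fluorescence ratio, converted to per-well B score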
Platelet DG rel = platelet dense granule release activity; inhibition, %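 (compounds screened at 7.5 µM in platelet-rich plasma)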; human platelet-rich plasma, SFLLRN dense granule ATP release, luminescence; actives 0.22% (n = 300,000);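 active means mean replicate score, as percent of positive control, at or above 50; inconclusive means mean below 50 but at least one replicate at or above 50; inactive means mean and every replicate below 50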
TRPC6 act = activates the mouse TRPC6 cation channel. B-score at 10 µM. HEK293-TRPC6 membrane potential dye fluorescence; hits give high values. actives 0.13% (n = 310,000). Q61143;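 active means B-score of the integrated fluorescence ratio above library mean plus 3 SD, and starting fluorescence ratio within library mean plus 5 SD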;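 further: higher score means more depolarization so channel activation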
Large screens that a line does not name were inactive. The list is not random: actives were taken first. Their share in the collection is about 2.5%.

O=C(CNC(=S)N(Cc1ccccc1)Cc1cccnc1)NC1CCCCC1	none
CCOC(=O)N1CCN(Cc2nc3c(c(=O)n(C)c(=O)n3C)n2Cc2cccc(C)c2)CC1	none
Cc1ccc(-n2c(C)cc(/C=c3/sc4nc5ccccc5n4c3=O)c2C)cc1	Platelet DG rel 61
CC(C)(C)c1ccc(/C=N/Nc2ccc(C(=O)O)cc2)cc1	none
Clc1ccc(CN2CCC(Cc3ccccc3)CC2)cc1	none
O=C(c1ccccc1F)N1CCN(Cc2cccc(Cl)c2)CC1	none
CCCOc1ccc(NC(=O)CC2C(=O)N(CC)C(=S)N2CCCN2CCN(Cc3ccccc3)CC2)cc1 (stereo unspecified)	TRPC4 PAM 10
O=C(Cc1cccc2ccccc12)Nc1ccc(O)cc1C(=O)O	none
Cc1ccc(NS(=O)(=O)c2cc([N+](=O)[O-])ccc2NNC(=S)Nc2cc(C)ccc2C)c(C)c1	TRPC4 PAM 16
CSc1ccccc1OCc1cc(C(=O)N2CCC(Oc3cccnc3)CC2)no1	none
Cc1nnc(SCC(=O)Nc2ccc(Cl)cn2)s1	none
OCCC1CN(Cc2cccc3c2OCO3)CCN1Cc1ccccc1 (stereo unspecified)	none
COc1ccc(N/C(C)=C2/C(=O)C(=O)N(CCO)C2c2ccc(Br)cc2)cc1 (stereo unspecified)	TRPC4 PAM 43, TRPC4 agonist 123
Cc1cccc(CN(C)CCc2ccccn2)c1	none
COc1ccc(Cc2nc3ccccc3c(=O)n2N)cc1OC	none
O=S(=O)(c1ccccc1)c1nnn2c1nc(NC1CCN(Cc3ccccc3)CC1)c1cc(Cl)ccc12	TRPC4 inh -6, TRPC4 agonist 148
Nc1nc(F)nc2c1ncn2[C@@H]1O[C@H](CO)[C@@H](O)[C@H]1O	Platelet DG rel 77
COc1cc(C2N(c3ccc(Cl)cc3)C(=O)C3CCCN32)cc(OC)c1OC (stereo unspecified)	none
CCCC1=[N+](CC(=O)c2ccc(C)cc2)CCn2cccc21	TRPC4 inh -6
CCCCc1nc2ccccc2c(NC(=O)CNC(C)(C)C)c1CCC	none
COc1cc(CNCCCN2CCOCC2)cc(Br)c1OCc1ccc(Cl)cc1	TRPC4 inh -6
COc1ccc(NC(=O)c2ccc(N3CCOCC3)nc2)cc1	none
CC(NC(=O)C12CC3CC(CC(C3)C1)C2)c1ccc(F)cc1 (stereo unspecified)	none
C=CCNC(=S)N1CCN(c2ccccc2Cl)CC1	none
Cn1cc(CN2CCCCC2CO)c(-c2ccc(Oc3ccccc3)cc2)n1 (stereo unspecified)	TRPC4 inh -7
CC(=O)Nc1ccc(CN2CCCC(C(=O)c3cccc(C(F)(F)F)c3)C2)cc1 (stereo unspecified)	TRPC4 agonist 88
Cc1ccc(NC(=O)C2CCN(S(=O)(=O)c3ccc(N4CCCC4=O)cc3)CC2)cc1Cl	none
CCC(O)(c1ccc(OC)cc1)C(CN1CCOCC1)c1ccccc1 (stereo unspecified)	TRPC4 inh -6
Oc1ccc(N=Nc2ccc3ccccc3c2)cc1	Platelet DG rel 54
O=C(Nc1ccc(F)cc1)N1CCN2C(=O)c3ccccc3C12c1ccccc1 (stereo unspecified)	TRPC4 inh -6
CCOC(=O)/C(C#N)=C\c1cc(OC)c(OC)cc1[N+](=O)[O-]	none
Cc1cccc(C(=O)NCCCNC(=O)c2cccc(C)c2)c1	none
COc1ccc(CCn2c(=S)[nH]c3cc(C(=O)NCc4ccco4)ccc3c2=O)cc1OC	none (no result: TRPC6 inh, TRPC4 inh, TRPC4 PAM, TRPC4 agonist, TRPC6 act)
O=C(NCC(c1cccs1)N1CCOCC1)c1ccc(Cl)c([N+](=O)[O-])c1 (stereo unspecified)	TRPC4 agonist 90
COc1ccc(C(=O)c2no[n+]([O-])c2C(=O)c2ccc(OC)cc2)cc1	TRPC4 PAM 53
Cc1ccccc1Nc1cc(C)c2c(O)cccc2n1	TRPC4 agonist 72
O=S(=O)(c1ccc(Oc2ccc(Br)cc2)cc1)N1CCOCC1	TRPC4 PAM 17
CCN1CCC(N2CCN(c3ccccc3OC)CC2)CC1	none
COc1cc(C2N(c3cccc(Cl)c3)C(=O)C3CCCN32)cc(OC)c1OC (stereo unspecified)	TRPC4 PAM 14
CNC(=S)N1CCN(C(c2ccccc2)c2ccccc2)CC1	TRPC4 inh -6, TRPC4 agonist 50
COc1ccc2c(c1)c1ncn(CCCN3CCOCC3)c(=O)c1n2C	TRPC4 PAM 13
C#CCNc1ccc([N+](=O)[O-])cc1	none
O=C1CSC(c2cccc(F)c2)N1c1c(F)cccc1F (stereo unspecified)	none
COc1ccc(C(=O)O)cc1S(=O)(=O)N(C)CCc1ccccn1	TRPC4 agonist 46
O=C(Cc1cccc2ccccc12)Nc1ccc(Br)cc1C(=O)O	TRPC4 inh -7
C/C(=N\Nc1nc(C)cc(C)n1)c1ccc(N2CCOCC2)cc1	none
OC(Cn1ccnc1)c1ccc(Cl)cc1Cl (stereo unspecified)	none
CN(C)c1ccc(N=Nc2nc3ccccc3n2C)cc1	Platelet DG rel 182
O=C1OC(/C(=C\Nc2cc(Cl)ccc2O)[N+](=O)[O-])c2ccccc21 (stereo unspecified)	none
COc1ccc(C2C(O)C(c3c[nH]c4ccccc34)=NN2C(=O)CCl)cc1 (stereo unspecified)	TRPC4 PAM 21
CC(=O)O[C@@H]1[C@@H](OC(C)=O)[C@H](n2ccc3cc([N+](=O)[O-])ccc32)OC[C@@H]1OC(C)=O	none
COc1ccc(N2C(=O)CC(Sc3nnnn3-c3ccc(F)cc3)C2=O)cc1 (stereo unspecified)	none
Cc1cc(=O)oc(C)c1C(=O)NCCNC(=O)c1c(C)cc(=O)oc1C	Platelet DG rel 85
CN1CCN(C2=Nc3c(Cl)cc(Cl)c4cccc2c34)CC1	none
CCOc1ccccc1C(=O)OCC(=O)NCC1CCCCC1	none
COc1ccc(C(c2c(O)ccc3ccccc23)N2CCOCC2)c(OC)c1 (stereo unspecified)	TRPC4 inh -6
CC(=O)c1sc(NC(=O)CSC(C)C(=O)Nc2cc(C)on2)nc1-c1ccccc1 (stereo unspecified)	none
Cc1ccc(C)c(NC(=S)N(C)CCc2ccccn2)c1	TRPC4 agonist 74
CCN1C=CC2=C(C#N)C(N)C(C#N)(C#N)C(c3ccccc3C(F)(F)F)C2C1 (stereo unspecified)	none
COc1cccc(Cn2c(Oc3ccccc3)nc3c2c(=O)n(C)c(=O)n3C)c1	TRPC4 inh -6
Cc1ccsc1C(=O)Nc1ccc(OCc2ccccc2)cc1	Platelet DG rel 79
O=C(COc1ccc(Br)cc1CNC1CCCC1)Nc1ccccc1	TRPC4 agonist 62
Clc1ccc(N=C2SCC3CCCCN23)cc1 (stereo unspecified)	TRPC4 PAM 23
NC(=O)c1ccsc1NC(=O)COC(=O)c1cc(=O)[nH]c2ccccc12	none

Assay outcomes: PubChem, several laboratories
